The text below walks through data of ChEMBL document CHEMBL1135850, “P1 Phenethyl peptide boronic acid inhibitors of HCV NS3 protease” (Bioorg Med Chem Lett, 2002).

Peptide text beside a SMILES is read from it. * marks the point of attachment. X5 = Cc1ccc(CC[C@H](N*)B2O[C@@H]3C[C@@H]4C[C@@H](C4(C)C)[C@]3(C)O2)c(C)c1; X7 = Cc1ccc(C)c(CC[C@H](N*)B2O[C@@H]3C[C@@H]4C[C@@H](C4(C)C)[C@]3(C)O2)c1; X2 = Cc1ccccc1CC[C@H](N*)B1O[C@@H]2C[C@@H]3C[C@@H](C3(C)C)[C@]2(C)O1

One experiment deals with T1, Neutrophil elastase (Homo sapiens, UniProt P08246).
T1 sequence (P08246 whole entry): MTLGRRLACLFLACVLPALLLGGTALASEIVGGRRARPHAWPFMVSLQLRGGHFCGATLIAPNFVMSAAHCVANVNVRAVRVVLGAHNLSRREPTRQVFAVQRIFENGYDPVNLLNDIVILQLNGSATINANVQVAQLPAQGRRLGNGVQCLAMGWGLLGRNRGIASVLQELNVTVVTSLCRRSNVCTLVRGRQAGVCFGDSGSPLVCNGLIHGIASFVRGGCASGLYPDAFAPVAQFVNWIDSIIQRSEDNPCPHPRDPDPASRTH
Nature of the experiment: Inhibitory concentration against Human leukocyte Elastase. A digest of the protocol: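 Human neutrophil elastase (stock 1 mg/mL in PBS with 10% glycerol) with MeO-Suc-Ala-Ala-Pro-Val-p-nitroanilide substrate in PBS at room temperature, DMSO ≤2%. Inhibitors were tested as pinanediol esters. Substrate hydrolysis was followed at 405 nm to derive kinetic parameters.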

In the next experiment the target is NS3 (Hepatitis C virus, UniProt A3EZJ3). In words: Inhibitory concentration against Hepatitis C virus NS3 protease. Further details: species or system Hepacivirus hominis. A digest of the protocol:
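Continuous fluorescence assay with 4 nM NS3 protease plus NS4A cofactor peptide, in 50 mM Tris pH 7.0, 5 mM DTT, 50% glycerol, 2% CHAPS. Serially diluted inhibitors, given as boronic acid pinanediol esters, were preincubated with enzyme for 15 min. The reaction was started with the FRET ester substrate Ac-DED(EDANS)EEAbuψ[COO]ASK(DABCYL)-NH2 at ambient temperature and read at excitation 360 nm, emission 530 nm.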

Regarding `COc1ccc(CC[C@H](NC(=O)[C@H]2CCCN2C(=O)[C@@H](NC(=O)[C@@H](NC(=O)[C@H](CCC(=O)O)NC(=O)[C@@H](N)CC(=O)O)C(C)C)C(C)C)B2O[C@@H]3C[C@@H]4C[C@@H](C4(C)C)[C@]3(C)O2)cc1`, the IC50 (in general, the concentration at which inhibition is half-maximal) at Neutrophil elastase was determined as 560 nM.
On the same count and under the same terms, to `CC(C)[C@H](NC(=O)[C@H](CCC(=O)O)NC(=O)[C@@H](N)CC(=O)O)C(=O)N[C@H](C(=O)N1CCC[C@@H]1C(=O)N[C@@H](CCc1ccc(C(F)(F)F)cc1)B1O[C@@H]2C[C@@H]3C[C@@H](C3(C)C)[C@]2(C)O1)C(C)C` belongs 1800 nM.
`CC(C)[C@H](NC(=O)[C@H](CCC(=O)O)NC(=O)[C@@H](N)CC(=O)O)C(=O)N[C@H](C(=O)N1CCC[C@@H]1C(=O)N[C@@H](CCc1ccc(C2CCCCC2)cc1)B1O[C@@H]2C[C@@H]3C[C@@H](C3(C)C)[C@]2(C)O1)C(C)C` came in with a 50% inhibitory concentration (IC50) on Neutrophil elastase of 400 nM.
For `CC(C)[C@H](NC(=O)[C@H](CCC(=O)O)NC(=O)[C@@H](N)CC(=O)O)C(=O)N[C@H](C(=O)N1CCC[C@@H]1C(=O)N[C@@H](CCc1ccc(Br)cc1)B1O[C@@H]2C[C@@H]3C[C@@H](C3(C)C)[C@]2(C)O1)C(C)C`, at Neutrophil elastase, the IC50 turned out to be 1600 nM. Compared with the last molecule, the IC50 is about 4-fold higher.
On Neutrophil elastase, `CC(C)[C@H](NC(=O)[C@H](CCC(=O)O)NC(=O)[C@@H](N)CC(=O)O)C(=O)N[C@H](C(=O)N1CCC[C@@H]1C(=O)N[C@@H](CCc1ccccc1)B1O[C@@H]2C[C@@H]3C[C@@H](C3(C)C)[C@]2(C)O1)C(C)C` displayed an IC50 of 3500 nM.
On the same count and under the same terms, to `CC(C)[C@H](NC(=O)[C@H](CCC(=O)O)NC(=O)[C@@H](N)CC(=O)O)C(=O)N[C@H](C(=O)N1CCC[C@@H]1C(=O)N[C@@H](CCc1ccc(O)cc1)B1O[C@@H]2C[C@@H]3C[C@@H](C3(C)C)[C@]2(C)O1)C(C)C` belongs 900 nM; to `CC(C)c1ccc(CC[C@H](NC(=O)[C@H]2CCCN2C(=O)[C@@H](NC(=O)[C@@H](NC(=O)[C@H](CCC(=O)O)NC(=O)[C@@H](N)CC(=O)O)C(C)C)C(C)C)B2O[C@@H]3C[C@@H]4C[C@@H](C4(C)C)[C@]3(C)O2)cc1`, 450 nM.
Regarding `CC(C)[C@H](NC(=O)[C@H](CCC(=O)O)NC(=O)[C@@H](N)CC(=O)O)C(=O)N[C@H](C(=O)N1CCC[C@@H]1C(=O)N[C@@H](CCc1ccc(Cl)cc1)B1O[C@@H]2C[C@@H]3C[C@@H](C3(C)C)[C@]2(C)O1)C(C)C`, on Neutrophil elastase, 1400 nM corresponded to half-maximal inhibition (IC50).
`CC(C)[C@H](NC(=O)[C@H](CCC(=O)O)NC(=O)[C@@H](N)CC(=O)O)C(=O)N[C@H](C(=O)N1CCC[C@@H]1C(=O)N[C@@H](CCc1ccc(C(C)(C)C)cc1)B1O[C@@H]2C[C@@H]3C[C@@H](C3(C)C)[C@]2(C)O1)C(C)C` yielded an IC50 on Neutrophil elastase of 340 nM.
The molecule `CC(C)[C@H](NC(=O)[C@H](CCC(=O)O)NC(=O)[C@@H](N)CC(=O)O)C(=O)N[C@H](C(=O)N1CCC[C@@H]1C(=O)N[C@@H](CCc1ccc(Oc2ccccc2)cc1)B1O[C@@H]2C[C@@H]3C[C@@H](C3(C)C)[C@]2(C)O1)C(C)C` showed an IC50 on Neutrophil elastase of 220 nM.
Consider `CC(C)[C@H](NC(=O)[C@H](CCC(=O)O)NC(=O)[C@@H](N)CC(=O)O)C(=O)N[C@H](C(=O)N1CCC[C@@H]1C(=O)N[C@@H](CCCCc1ccccc1)B1O[C@@H]2C[C@@H]3C[C@@H](C3(C)C)[C@]2(C)O1)C(C)C`, for which the IC50 against Neutrophil elastase came out at 400 nM.
At Neutrophil elastase, `CC[C@H](NC(=O)[C@H]1CCCN1C(=O)[C@@H](NC(=O)[C@@H](NC(=O)[C@H](CCC(=O)O)NC(=O)[C@@H](N)CC(=O)O)C(C)C)C(C)C)B1O[C@@H]2C[C@@H]3C[C@@H](C3(C)C)[C@]2(C)O1` gave a half-inhibitory concentration (IC50) of 20 nM.
On the same count and under the same terms, in the case of `Cc1ccc(CC[C@H](NC(=O)[C@H]2CCCN2C(=O)[C@@H](NC(=O)[C@@H](NC(=O)[C@H](CCC(=O)O)NC(=O)[C@@H](N)CC(=O)O)C(C)C)C(C)C)B2O[C@@H]3C[C@@H]4C[C@@H](C4(C)C)[C@]3(C)O2)cc1` it was 5000 nM; in that of `CC(C)C[C@H](NC(=O)[C@H]1CCCN1C(=O)[C@@H](NC(=O)[C@@H](NC(=O)[C@H](CCC(=O)O)NC(=O)[C@@H](N)CC(=O)O)C(C)C)C(C)C)B1O[C@@H]2C[C@@H]3C[C@@H](C3(C)C)[C@]2(C)O1`, 60 nM.
Regarding `Cc1ccccc1CC[C@H](NC(=O)[C@@H]1CCCN1C(=O)[C@@H](NC(=O)[C@@H](NC(=O)[C@H](CCC(=O)O)NC(=O)[C@@H](N)CC(=O)O)C(C)C)C(C)C)B1O[C@@H]2C[C@@H]3C[C@@H](C3(C)C)[C@]2(C)O1` (H-DEVVP-X2), half-maximal inhibition on NS3 (IC50) required 820 nM. This lies in the sub-micromolar range.
In turn, `Cc1ccc(CC[C@H](NC(=O)[C@@H]2CCCN2C(=O)[C@@H](NC(=O)[C@@H](NC(=O)[C@H](CCC(=O)O)NC(=O)[C@@H](N)CC(=O)O)C(C)C)C(C)C)B2O[C@@H]3C[C@@H]4C[C@@H](C4(C)C)[C@]3(C)O2)c(C)c1` (H-DEVVP-X5) came in with an IC50 at NS3 of 530 nM. Against the preceding molecule, the IC50 is about 1.5-fold lower.
On the same count and under the same terms, in the case of `Cc1ccc(C)c(CC[C@H](NC(=O)[C@@H]2CCCN2C(=O)[C@@H](NC(=O)[C@@H](NC(=O)[C@H](CCC(=O)O)NC(=O)[C@@H](N)CC(=O)O)C(C)C)C(C)C)B2O[C@@H]3C[C@@H]4C[C@@H](C4(C)C)[C@]3(C)O2)c1` (H-DEVVP-X7) it was 1000 nM.
